This note sets out measurements from ChEMBL document CHEMBL3861977, “Effects of Oleanane-Type Triterpene Saponins from the Leaves of Eleutherococcus senticosus in an Axonal Outgrowth Assay” (J Nat Prod, 2016).

Structures are written as SMILES. Activity calls are given as the source filed them. The rule behind the calls is not given here.

For this assay, the system named is Cortical neurone. Nature of the assay: Inhibition of amyloid beta (25 to 35)-induced neuronal degeneration in ddY mouse embryo cortical neurons assessed as restoration of axonal outgrowth by measuring length of phosphorylated neurofilament-H-positive neurites at 10 uM treated 3 days post amyloid beta (25 to 35) stimulation measured after 4 days by fluorescent microscopic analysis. The class given is functional. Put shortly: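 Cortical neurons from E14 ddY mouse embryos, plated on poly-D-lysine (5 μg/mL) in neurobasal medium with 12% horse serum, switched to 2% B-27 medium 3−12 h later, 37 °C, 10% CO2. Day 3: 10 μM Aβ25−35 (pre-aggregated 4 days at 37 °C) for 3 days. Then Aβ removed; 10 μM isolate, 0.1% DMSO vehicle or NGF 10 ng/mL for 4 days. Fixed in 4% PFA, stained for pNF-H and DAPI, pNF-H-positive neurite length measured; 10−79 photos per treatment, Dunnett's test.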
In the case of `C[C@@H]1O[C@@H](O[C@H]2[C@H](O[C@H]3CC[C@]4(C)[C@H]5CC=C6[C@@H]7C[C@](C)(C=O)CC[C@]7(C(=O)O[C@@H]7O[C@H](CO[C@@H]8O[C@H](CO)[C@@H](O[C@@H]9O[C@@H](C)[C@H](O)[C@@H](O)[C@H]9O)[C@H](O)[C@H]8O)[C@@H](O)[C@H](O)[C@H]7O)CC[C@@]6(C)[C@]5(C)CC[C@H]4C3(C)C)OC[C@H](O)[C@@H]2O)[C@H](O)[C@H](O)[C@H]1O`, the inhibition result was “Active”.

Consider `C=C1CC[C@]2(C(=O)O[C@@H]3O[C@H](CO[C@@H]4O[C@H](COC(C)=O)[C@@H](O[C@@H]5O[C@@H](C)[C@H](O)[C@@H](O)[C@H]5O)[C@H](O)[C@H]4O)[C@@H](O)[C@H](O)[C@H]3O)CC[C@]3(C)C(=CC[C@@H]4[C@@]5(C)CC[C@H](O[C@@H]6OC[C@H](O)[C@H](O)[C@H]6O)C(C)(C)[C@@H]5CC[C@]43C)[C@@H]2C1`, for which the inhibition result is “Active”.

Consider `C=C1CC[C@]2(C(=O)O[C@@H]3O[C@H](CO[C@@H]4O[C@H](CO)[C@@H](O[C@@H]5O[C@@H](C)[C@H](O)[C@@H](O)[C@H]5O)[C@H](O)[C@H]4O)[C@@H](O)[C@H](O)[C@H]3O)CC[C@]3(C)C(=CC[C@@H]4[C@@]5(C)CC[C@H](O[C@@H]6OC[C@H](O)[C@H](O)[C@H]6O[C@@H]6O[C@@H](C)[C@H](O)[C@@H](O)[C@H]6O)C(C)(C)[C@@H]5CC[C@]43C)[C@@H]2C1`, for which the inhibition entry was “Active”.

As to `CC(=O)OC[C@H]1O[C@@H](OC[C@H]2O[C@@H](OC(=O)[C@]34CC[C@@](C)(CO)C[C@H]3C3=CC[C@@H]5[C@@]6(C)CC[C@H](O[C@@H]7OC[C@H](O)[C@H](O)[C@H]7O[C@@H]7O[C@@H](C)[C@H](O)[C@@H](O)[C@H]7O)C(C)(C)[C@@H]6CC[C@@]5(C)[C@]3(C)CC4)[C@H](O)[C@@H](O)[C@@H]2O)[C@H](O)[C@@H](O)[C@@H]1O[C@@H]1O[C@@H](C)[C@H](O)[C@@H](O)[C@H]1O`, the inhibition result was “Active”.

With `CC(=O)OC[C@H]1O[C@@H](OC[C@H]2O[C@@H](OC(=O)[C@]34CC[C@@](C)(C(=O)O)C[C@H]3C3=CC[C@@H]5[C@@]6(C)CC[C@H](O[C@@H]7OC[C@H](O)[C@H](O)[C@H]7O[C@@H]7O[C@@H](C)[C@H](O)[C@@H](O)[C@H]7O)C(C)(C)[C@@H]6CC[C@@]5(C)[C@]3(C)CC4)[C@H](O)[C@@H](O)[C@@H]2O)[C@H](O)[C@@H](O)[C@@H]1O[C@@H]1O[C@@H](C)[C@H](O)[C@@H](O)[C@H]1O`, the inhibition entry is “Active”.

Turning to `CC(=O)OC[C@H]1O[C@@H](OC[C@H]2O[C@@H](OC(=O)[C@]34CC[C@@](C)(C=O)C[C@H]3C3=CC[C@@H]5[C@@]6(C)CC[C@H](O[C@@H]7OC[C@H](O)[C@H](O)[C@H]7O[C@@H]7O[C@@H](C)[C@H](O)[C@@H](O)[C@H]7O)C(C)(C)[C@@H]6CC[C@@]5(C)[C@]3(C)CC4)[C@H](O)[C@@H](O)[C@@H]2O)[C@H](O)[C@@H](O)[C@@H]1O[C@@H]1O[C@@H](C)[C@H](O)[C@@H](O)[C@H]1O`, the inhibition result was “Active”.

Regarding `C=C1CC[C@]2(C(=O)O[C@@H]3O[C@H](CO[C@@H]4O[C@H](COC(C)=O)[C@@H](O[C@@H]5O[C@@H](C)[C@H](O)[C@@H](O)[C@H]5O)[C@H](O)[C@H]4O)[C@@H](O)[C@H](O)[C@H]3O)CC[C@]3(C)C(=CC[C@@H]4[C@@]5(C)CC[C@H](O[C@@H]6OC[C@H](O)[C@H](O)[C@H]6O[C@@H]6O[C@H](CO)[C@@H](O)[C@H](O)[C@H]6O)C(C)(C)[C@@H]5CC[C@]43C)[C@@H]2C1`, the inhibition result is “Active”.

For `CC(=O)OC[C@H]1O[C@@H](OC[C@H]2O[C@@H](OC(=O)[C@]34CCC(C)(C)C[C@H]3C3=CC[C@@H]5[C@@]6(C)CC[C@H](O[C@@H]7OC[C@H](O)[C@H](O)[C@H]7O[C@@H]7O[C@H](CO)[C@@H](O)[C@H](O)[C@H]7O)C(C)(C)[C@@H]6CC[C@@]5(C)[C@]3(C)CC4)[C@H](O)[C@@H](O)[C@@H]2O)[C@H](O)[C@@H](O)[C@@H]1O[C@@H]1O[C@@H](C)[C@H](O)[C@@H](O)[C@H]1O`, the inhibition entry was “Active”.

Regarding `CC(=O)OC[C@H]1O[C@@H](OC[C@H]2O[C@@H](OC(=O)[C@]34CCC(C)(C)C[C@H]3C3=CC[C@@H]5[C@@]6(C)CC[C@H](O[C@@H]7OC[C@H](O)[C@H](O)[C@H]7O[C@@H]7O[C@@H](C)[C@H](O)[C@@H](O)[C@H]7O)C(C)(C)[C@@H]6CC[C@@]5(C)[C@]3(C)CC4)[C@H](O)[C@@H](O)[C@@H]2O)[C@H](O)[C@@H](O)[C@@H]1O[C@@H]1O[C@@H](C)[C@H](O)[C@@H](O)[C@H]1O`, the inhibition entry is “Active”.

Consider `C[C@@H]1O[C@@H](O[C@H]2[C@H](O[C@H]3CC[C@]4(C)[C@H]5CC=C6[C@@H]7CC(C)(C)CC[C@]7(C(=O)O[C@@H]7O[C@H](CO[C@@H]8O[C@H](CO)[C@@H](O[C@@H]9O[C@@H](C)[C@H](O)[C@@H](O)[C@H]9O)[C@H](O)[C@H]8O)[C@@H](O)[C@H](O)[C@H]7O)CC[C@@]6(C)[C@]5(C)CC[C@H]4C3(C)C)OC[C@H](O)[C@@H]2O)[C@H](O)[C@H](O)[C@H]1O`, for which the inhibition result is “Active”.

On to `C=C1CC[C@]2(C(=O)O[C@@H]3O[C@H](CO[C@@H]4O[C@H](COC(C)=O)[C@@H](O[C@@H]5O[C@@H](C)[C@H](O)[C@@H](O)[C@H]5O)[C@H](O)[C@H]4O)[C@@H](O)[C@H](O)[C@H]3O)CC[C@]3(C)C(=CC[C@@H]4[C@@]5(C)CC[C@H](O[C@@H]6OC[C@H](O)[C@H](O)[C@H]6O[C@@H]6O[C@@H](C)[C@H](O)[C@@H](O)[C@H]6O)C(C)(C)[C@@H]5CC[C@]43C)[C@@H]2C1`, for which the inhibition entry was “Active”.

`C[C@@H]1O[C@@H](O[C@H]2[C@H](O)[C@@H](O)[C@H](OC[C@H]3O[C@@H](OC(=O)[C@]45CC[C@@](C)(C=O)C[C@H]4C4=CC[C@@H]6[C@@]7(C)CC[C@H](O[C@@H]8OC[C@H](O)[C@H](O)[C@H]8O)C(C)(C)[C@@H]7CC[C@@]6(C)[C@]4(C)CC5)[C@H](O)[C@@H](O)[C@@H]3O)O[C@@H]2CO)[C@H](O)[C@H](O)[C@H]1O`: the inhibition result was “Active”.

For `C[C@@H]1O[C@@H](O[C@H]2[C@H](O)[C@@H](O)[C@H](OC[C@H]3O[C@@H](OC(=O)[C@]45CCC(C)(C)C[C@H]4C4=CC[C@@H]6[C@@]7(C)CC[C@H](O[C@@H]8OC[C@H](O)[C@H](O[C@@H]9O[C@H](CO)[C@@H](O)[C@H](O)[C@H]9O)[C@H]8O)C(C)(C)[C@@H]7CC[C@@]6(C)[C@]4(C)C[C@@H]5O)[C@H](O)[C@@H](O)[C@@H]3O)O[C@@H]2CO)[C@H](O)[C@H](O)[C@H]1O`, the inhibition entry was “Active”.

On to `CC(=O)OC[C@H]1O[C@@H](OC[C@H]2O[C@@H](OC(=O)[C@]34CC[C@@](C)(C(=O)O)C[C@H]3C3=CC[C@@H]5[C@@]6(C)CC[C@H](O[C@@H]7OC[C@H](O)[C@H](O)[C@H]7O)C(C)(C)[C@@H]6CC[C@@]5(C)[C@]3(C)CC4)[C@H](O)[C@@H](O)[C@@H]2O)[C@H](O)[C@@H](O)[C@@H]1O[C@@H]1O[C@@H](C)[C@H](O)[C@@H](O)[C@H]1O`, for which the inhibition result was “Active”.

Turning to `C[C@@H]1O[C@@H](O[C@H]2[C@H](O[C@H]3CC[C@@]4(C)[C@@H](CC[C@]5(C)[C@@H]4CC=C4[C@@H]6CC(C)(C)CC[C@]6(C(=O)O[C@@H]6O[C@H](CO[C@@H]7O[C@H](CO)[C@@H](O[C@@H]8O[C@@H](C)[C@H](O)[C@@H](O)[C@H]8O)[C@H](O)[C@H]7O)[C@@H](O)[C@H](O)[C@H]6O)CC[C@]45C)[C@]3(C)CO)OC[C@H](O)[C@@H]2O)[C@H](O)[C@H](O)[C@H]1O`, the inhibition entry was “Active”.

For the compound `C[C@@H]1O[C@@H](O[C@H]2[C@H](O)[C@@H](O)[C@H](OC[C@H]3O[C@@H](OC(=O)[C@]45CCC(C)(C)C[C@H]4C4=CC[C@@H]6[C@@]7(C)CC[C@H](O[C@@H]8OC[C@H](O)[C@H](O)[C@H]8O)C(C)(C)[C@@H]7CC[C@@]6(C)[C@]4(C)CC5)[C@H](O)[C@@H](O)[C@@H]3O)O[C@@H]2CO)[C@H](O)[C@H](O)[C@H]1O`, the inhibition entry is “Active”.
